Rpn11 inh = Rpn11 (PSMD14) deubiquitinase inhibitors, primary screen, biochemical, fluorescence polarization, uHTS | actives 0.59% (n = 360,000) | 26S proteasome non-ATPase regulatory subunit 14 (Homo sapiens), O00487 | inhibition, % at 20 µM | human 26S proteasome, Ub4-pepOG fluorescence polarization; 20S core pre-blocked with epoxomicin;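 active = inhibition at 20 µM, scaled to each plate's controls, above about 33%, limit read from the data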
Rin1 Abl inh = inhibitors of Rin1-Abl protein binding, primary screen, biochemical, TR-FRET | AID 588664, 2011 | actives 0.4% (n = 360,000) | inhibition, % at 7.35 µM; in the data active = inhibition above about 5%, passing the limit was not always enough
Target sequence (P00519 whole entry, looked up): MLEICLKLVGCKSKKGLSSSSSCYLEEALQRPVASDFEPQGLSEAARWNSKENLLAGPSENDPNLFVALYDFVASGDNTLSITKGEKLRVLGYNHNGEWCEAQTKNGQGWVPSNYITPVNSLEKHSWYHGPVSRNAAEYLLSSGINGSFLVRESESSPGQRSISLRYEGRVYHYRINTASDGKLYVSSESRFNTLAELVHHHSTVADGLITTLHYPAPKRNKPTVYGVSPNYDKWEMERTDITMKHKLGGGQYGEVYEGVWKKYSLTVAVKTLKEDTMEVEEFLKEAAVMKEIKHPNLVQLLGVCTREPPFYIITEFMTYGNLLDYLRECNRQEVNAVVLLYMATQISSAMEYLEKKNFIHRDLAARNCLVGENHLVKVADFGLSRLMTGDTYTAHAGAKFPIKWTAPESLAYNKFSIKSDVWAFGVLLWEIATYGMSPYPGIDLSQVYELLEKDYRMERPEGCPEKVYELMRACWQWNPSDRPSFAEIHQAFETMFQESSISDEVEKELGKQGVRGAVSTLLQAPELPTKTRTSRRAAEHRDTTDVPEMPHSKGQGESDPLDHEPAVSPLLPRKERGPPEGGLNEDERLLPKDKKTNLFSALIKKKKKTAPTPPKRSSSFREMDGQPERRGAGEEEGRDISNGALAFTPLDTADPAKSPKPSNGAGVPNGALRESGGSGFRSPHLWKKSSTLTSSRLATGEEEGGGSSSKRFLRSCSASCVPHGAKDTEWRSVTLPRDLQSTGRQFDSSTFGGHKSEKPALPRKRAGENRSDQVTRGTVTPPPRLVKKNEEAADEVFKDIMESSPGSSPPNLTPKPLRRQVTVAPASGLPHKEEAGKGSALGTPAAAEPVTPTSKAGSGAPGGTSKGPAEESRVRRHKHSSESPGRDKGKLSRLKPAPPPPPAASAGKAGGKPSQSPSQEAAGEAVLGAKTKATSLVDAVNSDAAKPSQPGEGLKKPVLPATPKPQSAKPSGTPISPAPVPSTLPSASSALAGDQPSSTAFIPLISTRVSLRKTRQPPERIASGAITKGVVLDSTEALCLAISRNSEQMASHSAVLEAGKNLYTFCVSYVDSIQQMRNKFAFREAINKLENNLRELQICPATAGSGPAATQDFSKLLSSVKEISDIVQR
Target sequence (Q13671 whole entry, looked up): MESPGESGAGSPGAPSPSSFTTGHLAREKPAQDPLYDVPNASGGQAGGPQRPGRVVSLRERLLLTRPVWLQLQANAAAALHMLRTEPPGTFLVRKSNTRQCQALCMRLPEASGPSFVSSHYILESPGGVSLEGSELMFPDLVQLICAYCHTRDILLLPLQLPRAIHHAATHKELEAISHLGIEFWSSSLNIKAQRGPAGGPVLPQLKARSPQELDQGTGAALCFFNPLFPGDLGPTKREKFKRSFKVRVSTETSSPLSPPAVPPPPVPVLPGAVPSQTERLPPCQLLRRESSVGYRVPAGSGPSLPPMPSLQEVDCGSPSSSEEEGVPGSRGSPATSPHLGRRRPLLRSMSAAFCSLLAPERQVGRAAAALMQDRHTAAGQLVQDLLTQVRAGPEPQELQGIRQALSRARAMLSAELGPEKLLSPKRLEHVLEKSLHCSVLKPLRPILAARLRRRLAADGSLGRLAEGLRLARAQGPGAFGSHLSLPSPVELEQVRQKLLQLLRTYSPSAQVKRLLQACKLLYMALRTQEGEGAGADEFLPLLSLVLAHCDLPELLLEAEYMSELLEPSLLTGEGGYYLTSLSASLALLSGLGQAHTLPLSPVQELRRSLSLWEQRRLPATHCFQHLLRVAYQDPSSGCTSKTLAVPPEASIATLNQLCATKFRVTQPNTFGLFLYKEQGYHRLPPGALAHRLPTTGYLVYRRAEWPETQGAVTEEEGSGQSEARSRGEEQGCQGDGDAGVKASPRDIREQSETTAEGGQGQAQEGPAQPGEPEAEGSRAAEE
CSN deneddyl inh = inhibitors of CSN-mediated cullin deneddylation, primary screen, biochemical, fluorescence polarization, uHTS. COP9 signalosome complex subunit 5 (Homo sapiens), Q92905. Purified CSN, SCF-Nedd8-OG deneddylation. inhibition, % at 12.5 µM. actives 0.38% (n = 360,000). AID 651999, 2013;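 active = pattern-corrected inhibition above about 35%, with an unprinted fluorescence ratio check between 0.5 and 1.5, limit read from the data, passing the limit was not always enough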
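Assay system: purified human Csn5 enzyme expressed in HEK293T cells; measure: % inhibition; also added: SCFSkp2-Nedd8OG substrate at 10 nM final; technique: fluorescence polarization; times: reaction 90 min, room temperature; medium: Tris buffer pH 7.5, NaCl, DTT, Tween-20, trehalose, ovalbumin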
Neddyl block = inhibitors of cullin neddylation, primary screen, biochemical, TR-FRET, uHTS, NAE and Ubc12; NEDD8-conjugating enzyme Ubc12 (Homo sapiens) + NEDD8-activating enzyme E1 regulatory …; inhibition, % at 25 µM; actives 0.58% (n = 360,000); AID 651699, 2012; in the data active = inhibition above about 36%
HNF4A DNA FP = change in binding of human HNF4A to DNA, primary screen, biochemical, fluorescence polarization, FITC-DNA; Hepatocyte nuclear factor 4-alpha (Homo sapiens), P41235; 1 h; actives 0.3% (n = 360,000); activity change, % at 10 µM; in the data active = activity change above about 30%, passing the limit was not always enough
TPT1 inhibitor = Candida albicans TPT1 enzyme inhibitors, primary screen, biochemical, fluorescence polarization; actives 0.81% (n = 300,000); inhibition, % at 5 µM; AID 1962, 2009; tRNA 2'-phosphotransferase TPT1 (Candida albicans SC5314); recombinant caTPT1, FP RNA substrate dephosphorylation;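 active = inhibition above the mean of all tested compounds plus 3 SD, set per screening campaign, cut at about 24% in these data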
Large screens that a line does not name were inactive. In the library only some 2.4% were active in any assay of this set; here they are far more common.

CCOc1cc(CNc2ccc(O)cc2)ccc1OCc1ccc(Cl)cc1Cl	CSN deneddyl inh 44
CCOc1ccc2oc(C(=O)OCC(=O)N3CCCC(C)C3)c(C)c2c1 (configuration not stated)	Neddyl block 60 (not shown: TPT1 inhibitor)
Cc1cc(/C=C(/C#N)C(=O)O)c(C)n1CCC(C)C	none
O=c1[nH]cnc2c1C(c1ccc(Cl)cc1)c1c(nc[nH]c1=O)O2	Rin1 Abl inh 7.7 (no result: TPT1 inhibitor)
CC(=O)NC1CC2CCCC(C1)N2C(=O)Nc1ccc(Cl)c(C(F)(F)F)c1 (configuration not stated)	HNF4A DNA FP 29.5
O=C(C(=O)N1CCN(c2ccccc2)CC1)c1cn(CC(=O)N2CCCCCC2)c2ccccc12	none
CCCCCCCCCCCCCCCC[n+]1ccc(/C=N/O)cc1	Rpn11 inh 66.4, HNF4A DNA FP 39.8
O=C(c1ccccc1)c1ccc(OCC(O)CNCc2cccc(Cl)c2)cc1 (configuration not stated)	none (no result: TPT1 inhibitor)
CC(NC(=O)c1ccccc1)c1ccc(F)cc1 (configuration not stated)	none
Cc1ccc2nc(N3C(=O)C(O)=C(C(=O)c4cc5ccccc5o4)C3c3cccs3)sc2c1 (configuration not stated)	Rpn11 inh 56
O=C(/C=C\Nc1ccc2c(c1)OCO2)c1cccs1	none
COc1ccccc1-c1nc(C#N)c(N2CCN(Cc3ccccc3)CC2)o1	Neddyl block 45.6
CN1/C(=C/C=C/c2n(C)c3cc([N+](=O)[O-])c([N+](=O)[O-])cc3[n+]2C)C(C)(C)c2ccccc21	HNF4A DNA FP 95 (no result: TPT1 inhibitor)
CCOC(=O)C1CCCN(C(=O)c2cc3cc(OC)c(OC)cc3[nH]2)C1 (configuration not stated)	Neddyl block 42.5 (not shown: TPT1 inhibitor)
O=C(CSc1nc2c(cnn2-c2ccccc2)c(=O)[nH]1)c1ccc(Cl)cc1	CSN deneddyl inh 88
O=c1[nH]c2cc3c(cc2cc1C(c1nnnn1C1CCCCC1)N1CCSCC1)OCCO3 (configuration not stated)	CSN deneddyl inh 37
O=C(NC1CCCN(C2Cc3ccccc3C2)C1)c1ccc(F)cc1Cl (configuration not stated)	none
O=S(=O)(Nc1nc2ccccc2nc1NCC1CCCO1)c1cccc(Cl)c1 (configuration not stated)	none
COc1ccc(/C=C(\C#N)c2nc3ccccc3[nH]2)cc1O	none (no result: TPT1 inhibitor)
Cn1c(SCC(=O)c2ccc3c(c2)Cc2ccccc2-3)nnc1-c1ccccc1	CSN deneddyl inh 74
CCN(CC)c1ncnc2c1ncn2[C@H]1CN(Cc2ccc(Cl)cc2)C[C@@H](CO)O1	none (no result: TPT1 inhibitor)
CC(=O)c1ccc(-c2ccc(C(=O)NC3CC(C)(C)NC(C)(C)C3)o2)cc1	Neddyl block 66
CCOc1ccccc1N1CC(C(=O)NNC(=O)c2ccc(F)cc2)CC1=O (configuration not stated)	CSN deneddyl inh active
Cc1cc(/C=C2\C(=N)N3N=C(S(C)(=O)=O)SC3=NC2=O)c(C)n1Cc1ccccc1	Neddyl block 51
CCOC(=O)N1CCN(S(=O)(=O)N2CCCC(C(=O)NCCc3ccc(OC)c(OC)c3)C2)CC1 (configuration not stated)	none
CC1(C)Cc2c(c(=S)nc(-c3ccccc3)n2CCCN2CCOCC2)CO1	CSN deneddyl inh 37.2
CC(=O)c1ccc(N2CCN(C(=O)C3CCN(S(=O)(=O)Cc4ccccc4)CC3)CC2)cc1	CSN deneddyl inh 92.1
CCN(CC)c1ncnc2c1ncn2[C@H]1CN(Cc2ccccc2)C[C@@H](CO)O1	none (no result: TPT1 inhibitor)
CC1NC(=O)NC1CCCCCC(=O)NCCc1ccccc1 (configuration not stated)	Rin1 Abl inh 83
COc1ccc2nc(N3CCCCC3)c(/C=C3\SC(=S)NC3=O)cc2c1	Rpn11 inh 70.8, Rin1 Abl inh 6.6
O=C(/C=C/c1ccccc1)N1CCN(S(=O)(=O)c2ccc(F)cc2)CC1	none
Cc1ccccc1CCNC(=O)c1cc(C2CC2)nc2c1cnn2C(C)C	none (not shown: Neddyl block, TPT1 inhibitor)
CCOC(=O)C1=C(C)N=c2s/c(=C/c3ccc(OCC(=O)O)cc3)c(=O)n2C1c1cc(OC)c(OC)c(OC)c1 (configuration not stated)	none
O=S1(=O)CC(N2CCSCC2)CN1Cc1cn(Cc2ccc(F)cc2)nn1 (configuration not stated)	none (no result: Rpn11 inh, Rin1 Abl inh, TPT1 inhibitor)
Cc1sc2ncnc(N/N=C/c3ccccc3O)c2c1C	Neddyl block 50
CSc1nnnn1CCn1nnnc1SC	CSN deneddyl inh 51.2
Cc1ccc2c(c1)COc1c3ccc(C(=O)N[C@@H](C)CO)cc3nn1-2	Neddyl block 54
Cn1cc(/C=C2/SC(=O)N(CC(=O)Nc3ccc4c(c3)OCO4)C2=O)c2ccccc21	none
COc1ccc2c(c1)c1nc3ccccc3nc1n2CCn1c(=O)oc2ccccc21	none
O=C(COc1ccccc1)N[C@@H]1c2ccccc2CC[C@@H]1O	CSN deneddyl inh 56.6 (no result: TPT1 inhibitor)
O=c1ccc2cc3c4c(c2o1)CCCN4CCC3	Neddyl block 49.6
Cc1cccc(C)c1NC(=O)CN(C)C(=O)[C@H](C)NC(=O)c1ccco1	none (no result: TPT1 inhibitor)
CCOCCCNC(=O)C(c1ccc(C)cc1)N(Cc1cccs1)C(=O)CNC(C)=O (configuration not stated)	none
COC(=O)N(C)C[C@@H]1OCc2cnnn2CCCC(=O)N([C@H](C)CO)C[C@@H]1C	none (no result: TPT1 inhibitor)
CC(C)(C)OC(=O)C[C@H]1C/C=C\C[C@@H](CC(=O)N[C@@H](CO)Cc2ccccc2)C(=O)N2CCC[C@@H]2COC1=O	none (no result: TPT1 inhibitor)
CCC(NC(=O)CCc1c(C)c2cc3c(C)c(C)oc3cc2oc1=O)C(=O)N[C@@H](Cc1ccccc1)C(=O)O (some centres not stated)	none (not shown: Neddyl block)
O=C(NCc1ccncc1)c1cccc(S(=O)(=O)Nc2ccc(SC(F)F)cc2)c1	none
Oc1c(CN2CCc3ccccc3C2)cc(Cl)c2cccnc12	Rpn11 inh 39
Cc1ccc(C)c(CC(=O)N2CCCC(c3cc(C(=O)NCc4cccnc4)no3)C2)c1 (configuration not stated)	none (no result: TPT1 inhibitor)
Cc1cccc(C(=O)N2CCC(Cc3ccccc3)CC2)c1[N+](=O)[O-]	none
CCCC1=NN2C(=N)/C(=C\c3cc(C)n(Cc4ccccc4)c3C)C(=O)N=C2S1	none
COc1ccc(NC(=O)c2cc(-c3cccnc3)nc3ccc(C)cc23)cc1OC	none (no result: TPT1 inhibitor)
CN1CCN(NC(=O)c2cn(-c3ccccc3)nc2-c2cccc(Br)c2)CC1	HNF4A DNA FP 46.0
Cc1cccc(NC(=O)c2cc(-c3cc(C)cc(C)c3O)n[nH]2)c1	HNF4A DNA FP 31

High-throughput results: PubChem BioAssay, several laboratories
